Assay results reported in ChEMBL document CHEMBL1811844, “Design, synthesis, and biological evaluation of triazolo-pyrimidine derivatives as novel inhibitors of hepatitis B virus surface antigen (HBsAg) secretion” (J Med Chem, 2011).

Assays:
Hepatitis B virus [1] = test: Antiviral activity against wild-type Hepatitis B virus infected in human HepG2 cells assessed as inhibition of HBsAg secretion by ELISA; assay type: functional, organism-based
Rattus norvegicus [2] = test: Cmax in fasted Sprague-Dawley rat plasma at 25 mg/kg, po after 6 hrs by LC/MS/MS analysis; assay type: ADME, organism-based; set-up: dose 25 mg/kg, route oral; conditions: in vivo
Summary of the method: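 Male rats, 3 per treatment, fitted with jugular vein cannulae two days before dosing and fasted 12 h (water allowed). Compound given by gavage at 25 mg/kg, formulated at 2 mg/mL in 1:1 NMP:Solutol HS15 diluted with saline. Blood taken predose and at 5, 15, 30 min, 1, 3 and 6 h. Plasma quantified by LC/MS against an 8-point standard curve; Cmax calculated by standard methods.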

Mus musculus [3] = test: Acute toxicity in CL57BL/6 mouse assessed as effect on serum alanine aminotransferase level at 25 mg/kg, iv administered as single dose after 24 hrs; assay type: organism-based; set-up: dose 25 mg/kg, route intravenous; conditions: in vivo
Summary of the method: (§1)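 Female C57BL/6 mice, four per group, randomized, each given one tail-vein injection of a 2 mg/mL solution in 1:1 NMP:Solutol HS15 diluted with saline; a vehicle-only group served as control. Mice were watched for the first hour and sacrificed at 24 h with necropsy. Serum was collected and run on an automated chemistry and electrolyte analyser.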

Hepatitis B virus [4] = test: Antiviral activity against lamivudine/telbivudine-resistant Hepatitis B virus harboring polymerase M552I mutant in human HepG2 cells assessed as inhibition of HBsAg secretion by ELISA; assay type: functional, organism-based
Mus musculus [5] = test: Acute toxicity in CL57BL/6 mouse assessed as effect on serum alkaline phosphatase level at 25 mg/kg, iv administered as single dose after 24 hrs; assay type: organism-based; set-up: dose 25 mg/kg, route intravenous; conditions: in vivo
Summary of the method: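 Female C57BL/6 mice, four per group, randomized, each given one tail-vein injection of a 2 mg/mL solution in 1:1 NMP:Solutol HS15 diluted with saline; a vehicle-only group served as control. Serum was collected and run on an automated chemistry and electrolyte analyser.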

Mus musculus [6] = test: Acute toxicity in CL57BL/6 mouse assessed as effect on serum blood urea nitrogen level at 25 mg/kg, iv administered as single dose after 24 hrs; assay type: organism-based; set-up: dose 25 mg/kg, route intravenous; conditions: in vivo; summary of the method: as §1
[7] = Cytotoxicity against human HepG2(2.2.15) cells by MTT assay; assay type: cell-based
Mus musculus [8] = test: Toxicity in HBV infected transgenic 1.3.32 mouse assessed as change in serum total protein level at 7.9 to 25 mg/kg, po qd for 14 days; assay type: organism-based; set-up: dose 7.9-25 mg/kg, route oral; conditions: in vivo, 336 h
Summary of the method: (§2)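 HBV-transgenic mice (strain 1.3.32), 10 per group, randomised; oral gavage once daily for 14 days at 25 or 7.9 mg/kg in NMP:Solutol HS15/saline vehicle; vehicle-only group. Weighed before the first dose and after 3 days; observed one hour after each dose. Tail-vein blood taken before dosing, at day 7 and at day 14 necropsy, each 3 h post-dose, for serum chemistry.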

Hepatitis B virus [9] = test: Antiviral activity against adefovir-resistant Hepatitis B virus harboring polymerase N584T mutant in human HepG2 cells assessed as inhibition of HBsAg secretion by ELISA; assay type: functional, organism-based
Rattus norvegicus [10] = test: Half life in fasted Sprague-Dawley rat plasma at 5 mg/kg, iv by LC/MS/MS analysis; assay type: ADME, organism-based; set-up: dose 5 mg/kg, route intravenous; conditions: in vivo
Summary of the method: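 Male Sprague-Dawley rats, 3 per treatment, carried jugular cannulae and were fasted 12 h with water. Compound was formulated at 2 mg/mL in 1:1 NMP:Solutol HS15 diluted with saline. Dosing was 5 mg/kg iv or 25 mg/kg oral gavage. Blood was drawn predose and at 5, 15, 30 min, 1, 3 and 6 h. Plasma was quantified by LC-MS/MS against an 8-point standard curve.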

Mus musculus [11] = test: Acute toxicity in CL57BL/6 mouse assessed as effect on basophils percent at 25 mg/kg, iv administered as single dose after 24 hrs; assay type: organism-based; set-up: dose 25 mg/kg, route intravenous; conditions: in vivo
Summary of the method: as §1, with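 “watched closely” for “watched”, “Whole blood” for “Serum”, “taken for complete blood counts” for “collected and run”, “haematology” for “chemistry and electrolyte”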

Mus musculus [12] = test: Acute toxicity in CL57BL/6 mouse assessed as effect on serum K+ level at 25 mg/kg, iv administered as single dose after 24 hrs; assay type: organism-based; set-up: dose 25 mg/kg, route intravenous; conditions: in vivo; summary of the method: as §1
Mus musculus [13] = test: Acute toxicity in CL57BL/6 mouse assessed as effect on white blood cells count at 25 mg/kg, iv administered as single dose after 24 hrs; assay type: organism-based; set-up: dose 25 mg/kg, route intravenous; conditions: in vivo
Summary of the method: (§3)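 Female C57BL/6 mice, four per group, randomised; single tail-vein bolus in NMP:Solutol HS15 (1:1) diluted with saline to 2 mg/mL, injected within 10 min of preparation; vehicle-only group. Close observation for the first hour; sacrifice and necropsy at 24 h. Whole-blood complete blood counts and serum chemistry, including total bilirubin and total protein, were measured.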

Mus musculus [14] = test: Acute toxicity in CL57BL/6 mouse assessed as effect on mean platelet volume at 25 mg/kg, iv administered as single dose after 24 hrs; assay type: organism-based; set-up: dose 25 mg/kg, route intravenous; conditions: in vivo
Summary of the method: as §1, with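 “watched closely” for “watched”, “Whole blood” for “Serum”, “taken for complete blood counts” for “collected and run”, “haematology” for “chemistry and electrolyte”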

Mus musculus [15] = test: Toxicity in HBV infected transgenic 1.3.32 mouse assessed as change in serum glucose level at 7.9 to 25 mg/kg, po qd for 14 days; assay type: organism-based; set-up: dose 7.9-25 mg/kg, route oral; conditions: in vivo, 336 h; summary of the method: as §2
Mus musculus [16] = test: Toxicity in HBV infected transgenic 1.3.32 mouse assessed as change in serum alkaline phosphatase level at 7.9 to 25 mg/kg, po qd for 14 days; assay type: organism-based; set-up: dose 7.9-25 mg/kg, route oral; conditions: in vivo, 336 h; summary of the method: as §2
Mus musculus [17] = test: Toxicity in HBV infected transgenic 1.3.32 mouse assessed as elevation in serum bilirubin level at 7.9 to 25 mg/kg, po qd for 14 days; assay type: organism-based; set-up: dose 7.9-25 mg/kg, route oral; conditions: in vivo, 336 h; summary of the method: as §2
Mus musculus [18] = test: Acute toxicity in CL57BL/6 mouse assessed as effect on serum total bilirubin level at 25 mg/kg, iv administered as single dose after 24 hrs; assay type: organism-based; set-up: dose 25 mg/kg, route intravenous; conditions: in vivo; summary of the method: as §1
Mus musculus [19] = test: Toxicity in HBV infected transgenic 1.3.32 mouse assessed as change in serum albumin level at 7.9 to 25 mg/kg, po qd for 14 days; assay type: organism-based; set-up: dose 7.9-25 mg/kg, route oral; conditions: in vivo, 336 h; summary of the method: as §2
Mus musculus [20] = test: Acute toxicity in CL57BL/6 mouse assessed as effect on mean corpuscular at 25 mg/kg, iv administered as single dose after 24 hrs; assay type: organism-based; set-up: dose 25 mg/kg, route intravenous; conditions: in vivo
Summary of the method: as §1, with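 “watched closely” for “watched”, “Whole blood” for “Serum”, “taken for complete blood counts” for “collected and run”, “haematology” for “chemistry and electrolyte”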

Mus musculus [21] = test: Acute toxicity in CL57BL/6 mouse assessed as effect on serum glucose level at 25 mg/kg, iv administered as single dose after 24 hrs; assay type: organism-based; set-up: dose 25 mg/kg, route intravenous; conditions: in vivo; summary of the method: as §1
Mus musculus [22] = test: Toxicity in HBV infected transgenic 1.3.32 mouse assessed as morphological changes at 7.9 to 25 mg/kg, po qd for 14 days; assay type: organism-based; set-up: dose 7.9-25 mg/kg, route oral; conditions: in vivo, 336 h; summary of the method: as §2
Mus musculus [23] = test: Acute toxicity in CL57BL/6 mouse assessed as effect on red blood cells count at 25 mg/kg, iv administered as single dose after 24 hrs; assay type: organism-based; set-up: dose 25 mg/kg, route intravenous; conditions: in vivo
Summary of the method: as §1, with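 “watched closely” for “watched”, “Whole blood” for “Serum”, “taken for complete blood counts” for “collected and run”, “haematology” for “chemistry and electrolyte”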

Mus musculus [24] = test: Acute toxicity in CL57BL/6 mouse assessed as effect on eosinophils percent at 25 mg/kg, iv administered as single dose after 24 hrs; assay type: organism-based; set-up: dose 25 mg/kg, route intravenous; conditions: in vivo
Summary of the method: as §1, with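 “watched closely” for “watched”, “Whole blood” for “Serum”, “taken for complete blood counts” for “collected and run”, “haematology” for “chemistry and electrolyte”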

Mus musculus [25] = test: Acute toxicity in CL57BL/6 mouse assessed as effect on serum Na+ level at 25 mg/kg, iv administered as single dose after 24 hrs; assay type: organism-based; set-up: dose 25 mg/kg, route intravenous; conditions: in vivo; summary of the method: as §1
Mus musculus [26] = test: Acute toxicity in CL57BL/6 mouse assessed as effect on hemoglobin at 25 mg/kg, iv administered as single dose after 24 hrs; assay type: organism-based; set-up: dose 25 mg/kg, route intravenous; conditions: in vivo
Summary of the method: as §1, with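 “watched closely” for “watched”, “Whole blood” for “Serum”, “taken for complete blood counts” for “collected and run”, “haematology” for “chemistry and electrolyte”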

Mus musculus [27] = test: Toxicity in HBV infected transgenic 1.3.32 mouse assessed as change in serum globulin level at 7.9 to 25 mg/kg, po qd for 14 days; assay type: organism-based; set-up: dose 7.9-25 mg/kg, route oral; conditions: in vivo, 336 h; summary of the method: as §2
Hepatitis B virus [28] = test: Antiviral activity against entecavir-resistant Hepatitis B virus harboring polymerase L528M, M552V, T532G and S550I mutant in human HepG2 cells assessed as inhibition of HBsAg secretion by ELISA; assay type: functional, organism-based
Mus musculus [29] = test: Acute toxicity in CL57BL/6 mouse assessed as reduction in neutrophils count at 25 mg/kg, iv administered as single dose after 24 hrs; assay type: organism-based; set-up: dose 25 mg/kg, route intravenous; conditions: in vivo; summary of the method: as §3
Mus musculus [30] = test: Toxicity in HBV infected transgenic 1.3.32 mouse assessed as change in serum amylase level at 7.9 to 25 mg/kg, po qd for 14 days; assay type: organism-based; set-up: dose 7.9-25 mg/kg, route oral; conditions: in vivo, 336 h; summary of the method: as §2
Mus musculus [31] = test: Toxicity in HBV infected transgenic 1.3.32 mouse assessed as elevation in serum Na+ level at 7.9 to 25 mg/kg, po qd for 14 days; assay type: organism-based; set-up: dose 7.9-25 mg/kg, route oral; conditions: in vivo, 336 h; summary of the method: as §2

In the case of Fc1cccc(Cl)c1C1CC(c2ccc(Cl)cc2)Nc2ncnn21 (racemic), the EC50 (Hepatitis B virus [1]) is reported as 8.4 µM, the Cmax (Rattus norvegicus [2]) is reported as 2437 ng/mL and the Activity (Mus musculus [3]) is reported as “Non-toxic”. The EC50 (Hepatitis B virus [4]) was 9.1 µM, the Activity (Mus musculus [5]) was “Non-toxic” and the Activity (Mus musculus [6]) was “Non-toxic”. The CC50 [7] was over 50 µM, the Activity (Mus musculus [8]) was “Non-toxic” and the EC50 (Hepatitis B virus [9]) was 5.6 µM. For the same compound, the t1/2 (Rattus norvegicus [10]) was 2.17 h, the Activity (Mus musculus [11]) was “Non-toxic” and the Activity (Mus musculus [12]) was “Non-toxic”. The Activity (Mus musculus [13]) was “Non-toxic”, the Activity (Mus musculus [14]) was “Non-toxic” and the Activity (Mus musculus [15]) was “Non-toxic”. For the same compound, the Activity (Mus musculus [16]) was “Non-toxic”, the Activity (Mus musculus [17]) was “Toxic” and the Activity (Mus musculus [18]) was “Non-toxic”. The Activity (Mus musculus [19]) was “Non-toxic”, the Activity (Mus musculus [20]) was “Non-toxic” and the Activity (Mus musculus [21]) was “Non-toxic”. For the same compound, the Activity (Mus musculus [22]) was “Non-toxic”, the Activity (Mus musculus [23]) was “Non-toxic” and the Activity (Mus musculus [24]) was “Non-toxic”. For the same compound, the Activity (Mus musculus [25]) was “Non-toxic”, the Activity (Mus musculus [26]) was “Non-toxic” and the Activity (Mus musculus [27]) was “Non-toxic”. For the same compound, the EC50 (Hepatitis B virus [28]) was 8.3 µM, the Activity (Mus musculus [29]) was “Toxic” and the Activity (Mus musculus [30]) was “Non-toxic”. For the same compound, the Activity (Mus musculus [31]) was “Toxic”.
